Assay outcomes deposited in PubChem BioAssay by several laboratories.
H69AR inhibit: blocks growth of human H69AR lung tumor cells | H69AR lung tumor viability, ATP luminescence, 72 h; stronger effect = lower value | viability, % at 10 µM | 6% of 85,000 active;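 active means viability at or below 40%; inactive means viability above 40%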;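 further: multidrug resistant small cell line overexpressing MRP-1 efflux transporter; 100% = mean luminescence of untreated control wells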
HUVEC inhibit: human endothelial cell proliferation inhibition. 1.1% of 86,000 active. AID 648. HUVEC proliferation, CellTiter-Glo luminescence, 72 h; stronger effect = lower value. viability, % at 10 µM (by protocol);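 active means viability at or below 30%; inactive means viability above 30%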;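 further: 100% = median luminescence of DMSO-only cell control wells on each plate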
Lung fibro prol: blocks proliferation of human lung fibroblasts; LL 47 human lung fibroblast viability, ATP luminescence; stronger effect = lower value; viability, % at 10 µM; 1.1% of 85,000 active; AID 719;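 active means viability at or below 50% in the single dose screen; inactive means viability above 50%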;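 further: compound exposure lasted 72 h before the ATP readout; 100% = median luminescence of untreated cell-only wells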
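Material: human LL 47 lung fibroblast cells; quantity: 1,150 cells/well; medium: IMEM plus 15% FBS; doses: 0.1% DMSO in all compound wells; timing: overnight attachment after seeding, then 72 h compound exposure at 37 °C; detection: CellTiter-Glo luminescence; measure: % viability of median cell-only signal; controls: cell-only wells, no compound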
E coli WT exp: blocks growth of wild type E. coli BW25113; AID 710; 0.15% of 98,000 active; growth inhibition, % at 100 µM; OD600 absorbance;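 active means growth inhibition above about 50% at one test dose, limit read from the data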;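 further: growth measured after 20 h incubation at 37 °C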
Jurkat viability: cytotoxicity toward Jurkat cells. Jurkat E6.1 viability, ATP luminescence, 48 h. inhibition, % at 4 µM. 1.2% of 56,000 active;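 active means inhibition above the mean inhibition of all tested compounds plus 3 SD, cut at about 28% in these data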
tolC growth inh: growth inhibitors of E. coli BW25113 tolC mutant; OD615; growth inhibition, % at 10 µM (by protocol); 2.2% of 65,000 active; AID 573;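 active means growth inhibition at or above a cutoff equal to the mean over every tested compound plus 3 SD, cut at about 60% in these data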;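 further: growth measured after 20 h incubation at 37 °C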
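Test system: tolC-deleted E. coli BW25113 | Medium: LB with kanamycin 50 µg/mL | Compound dosing: Single concentration, 10 µM final per compound | Schedule: 37 °C, 20 h exposure | Measured by: OD at 615 nm | Evaluation: Percent growth inhibition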
An asterisk follows results filed as active. Rows were chosen to be rich in hits. Some 6.4% of all compounds tested hit in one or more screens of this group.

For NC(=O)C1CCN(S(=O)(=O)c2cccc(C(=O)O)c2)CC1 the results were E coli WT exp 4.
For O=C(O)c1cc(Cl)c2ccccc2c1O the results were H69AR inhibit 86, HUVEC inhibit 67, Lung fibro prol 98, E coli WT exp 13, Jurkat viability 9 and tolC growth inh 66*.
Screening Cc1cccc(C(C)(C)C)c1OCCn1ccnc1 returned H69AR inhibit 94, HUVEC inhibit 112, Lung fibro prol 100, E coli WT exp 14, Jurkat viability 9 and tolC growth inh 92*.
For CCOC(=O)c1cncc(C(=O)O)c1 the results were E coli WT exp -10.
Screening CCOc1ccc(-c2nnn(CC(=O)NCc3ccco3)n2)cc1OCC returned H69AR inhibit 67, HUVEC inhibit 104 and Lung fibro prol 104.
O=c1oc2ccccc2n1Cc1ccccc1Cl was read as H69AR inhibit 95, HUVEC inhibit 91, Lung fibro prol 90, Jurkat viability 4 and tolC growth inh 12.
For Cc1nn(CC(O)Cn2c3c(c4ccccc42)CCN(C)C3=O)c(C)c1Br (stereo not drawn) the results were H69AR inhibit 38*, HUVEC inhibit 83, Lung fibro prol 98, E coli WT exp -3, Jurkat viability -4 and tolC growth inh 18.
For CCOc1ccc(-c2nnn(CC(=O)Nc3cc(OC)cc(OC)c3)n2)cc1OCC the results were H69AR inhibit 10*, HUVEC inhibit 55, Lung fibro prol 95, E coli WT exp -11, Jurkat viability 1 and tolC growth inh -4.
For CCOC(=O)N1CCC(N2CCN(S(=O)(=O)c3ccc(C)cc3)CC2)CC1 the results were H69AR inhibit 29*, HUVEC inhibit 92, Lung fibro prol 94 and E coli WT exp 2.
For CCC(CC)c1nnc(NC(=O)CCCN2C(=O)c3ccccc3C2=O)s1 the results were H69AR inhibit 90, HUVEC inhibit 103, Lung fibro prol 94 and E coli WT exp 0.
`CCCCS(=O)(=O)/C=C\C=C/S(=O)(=O)CCCC` gave H69AR inhibit 1.0*, HUVEC inhibit 49*, Lung fibro prol 2.5*, E coli WT exp 31 and tolC growth inh 11.
Screening Cc1ccc2c(c1)n([O-])c1c([n+]2=O)CCCC1 returned E coli WT exp 2.
CSc1nc2nc3c(c(=O)n2[nH]1)CN(Cc1ccccc1)CC3 was read as H69AR inhibit 82, HUVEC inhibit 75, Lung fibro prol 94, E coli WT exp 0, Jurkat viability 102* and tolC growth inh -6.
`c1ccc2oc(SCc3nc4ccccc4s3)nc2c1` gave H69AR inhibit 82, HUVEC inhibit 97, Lung fibro prol 94, E coli WT exp -4, Jurkat viability 2 and tolC growth inh 61*.
Screening CCOc1ccc(NC(=O)CSC(N)=O)cc1 returned H69AR inhibit 15*, HUVEC inhibit 47, Lung fibro prol 102, E coli WT exp 3, Jurkat viability -6 and tolC growth inh -9.
`CCOC(=O)C1CCN(C(c2cc3ccc(C)cc3[nH]c2=O)c2nnnn2C2CCCCC2)CC1` (stereo not drawn) gave H69AR inhibit 94, HUVEC inhibit 97, Lung fibro prol 97, E coli WT exp -12, Jurkat viability -2 and tolC growth inh 29.
CCOCCn1c(=O)c2c(nc3n2CCN3c2ccc(CC)cc2)n(C)c1=O was read as Jurkat viability 3 and tolC growth inh -3.
For COc1ccc(-n2nc3c(c2NC(=O)c2cc4ccccc4oc2=O)CS(=O)(=O)C3)cc1 the results were H69AR inhibit 90, HUVEC inhibit 82, Lung fibro prol 100 and tolC growth inh -12.
For COC(=O)c1sccc1NC(=S)N1CC(C)CC(C)C1 (stereo not drawn) the results were H69AR inhibit 93, HUVEC inhibit 98, Lung fibro prol 97 and E coli WT exp 2.
`O=C(Nc1sc2c(c1C(=O)O)CCC2)c1cccs1` gave H69AR inhibit 91, HUVEC inhibit 80, Lung fibro prol 101, E coli WT exp -3, Jurkat viability 6 and tolC growth inh 76*.
For CC(C)(C)c1ccc(CN2N=Nc3ccccc3S2(=O)=O)cc1 the results were H69AR inhibit 0.7*, HUVEC inhibit 9.6*, Lung fibro prol 17* and E coli WT exp 13.
